Assay results from ChEMBL document CHEMBL1821656, “Design, synthesis, and evaluation of inhibitors of Norwalk virus 3C protease” (Bioorg Med Chem Lett, 2011).

Key:
[1] = test system: Norwalk virus; experiment: Inhibition of recombinant Norwalk virus 3C protease using Edans-EPDFHLQGPEDLAK-Dabcyl as substrate at [compound]/[substrate] ratio of 25 preincubated for 30 mins measured for 30 mins by spectrofluorometry; parameters: concentration or dose not given beside the values
[2] = (§1) Inhibition of recombinant Norwalk virus 3C protease using Edans-EPDFHLQGPEDLAK-Dabcyl as substrate preincubated for 30 mins measured for 30 mins by spectrofluorometry
Outline: (§2)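 Enzyme (final 2.5 μM) was held at 30 °C in pH 8.0 sodium phosphate (50 mM) containing 120 mM NaCl and 6 mM DTT. The fluorescence increase was monitored 30 min at 360/460 nm excitation/emission.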

[3] = test system: Norwalk virus; experiment: Antiviral activity against Norwalk virus in NV replicon-harboring HG23 cells assessed as inhibition of viral replication after 24 hrs by analyzing NV genome level using qRT-PCR; assay type: functional; settings: HG23, 24 h, read-out: ED50 (the source's name)
Outline: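 HG23 cells (stably harbouring NV replicon), 1 day old and 80–90% confluent, treated with compound at 0 (DMSO mock) to 320 μM. NV genome levels quantified by qRT-PCR after 24 h of treatment.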

[4] = Cytotoxicity against human HG23 cells after 48 hrs; assay type: cell-based; settings: read-out: TD50
Outline: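 HG23 cells carrying the Norwalk replicon were used 1 day after plating at 80-90% confluence. They were exposed for 48 hr to compound at 0 (DMSO mock) to 320 μM. Viability was measured with a commercial cytotoxicity kit, and the median toxic dose (TD50) was calculated.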

[5] = Cytotoxicity against mouse […] cells after 12 to 24 hrs relative to ribavirin; assay type: cell-based; settings: read-out: TD50 (the source's name)
[6] = test system: Norwalk virus; experiment: as §1; outline: as §2

CC(C)C[C@H](NC(=O)OCc1ccccc1)C(=O)N[C@H](CO)CC1CCNC1=O (stereo partly specified) gave an inhibition [1] of under 25%.

Compound O=C[C@H](CC1CCNC1=O)NC(=O)[C@H](Cc1ccccc1)NC(=O)N1CCOCC1 (stereo partly specified) has an inhibition [1] of under 25%.

CC(C)C[C@H](NC(=O)N1CCOCC1)C(=O)N[C@H](C=O)CC1CCNC1=O (stereo partly specified) gave an IC50 [2] of 7.2 µM.

CCCC[C@H](NC(=O)CNC(=O)OCc1ccccc1)C(=O)N[C@H](CO)CC1CCNC1=O (stereo partly specified) gave an inhibition [1] of under 25%.

For CC[C@@H](C)[C@H](NC(=O)CNC(=O)OCc1ccccc1)C(=O)N[C@H](C=O)CC1CCNC1=O (stereo partly specified), the IC50 [2] was 7.5 µM.

Compound CC(C)C[C@H](NC(=O)CNC(=O)OCc1ccccc1)C(=O)N[C@H](CO)CC1CCNC1=O (stereo partly specified) has an inhibition [1] of under 25%.

With CC(C)C[C@H](NC(=O)CNC(=O)OCc1ccccc1)C(=O)N[C@H](C=O)CC1CCNC1=O (stereo partly specified) the EC50 [3] was 7.8 µM, the CC50 at 48 h [4] was over 320 µM and the IC50 [2] was 1.45 µM. The CC50 [5] was over 320 µM.

CCCC[C@H](NC(=O)CNC(=O)OCc1ccccc1)C(=O)N[C@H](C=O)CC1CCNC1=O (stereo partly specified) showed an IC50 [2] of 0.87 µM.

Compound CC(C)C[C@H](NC(=O)OCc1ccccc1)C(=O)N[C@@H](CC1CCNC1=O)C(=O)C(=O)NC(C)C (stereo partly specified) has an inhibition [1] of under 25%.

For CC(C)C[C@H](NC(=O)OCc1ccccc1)C(=O)N[C@H](C=O)CC1CCNC1=O (stereo partly specified), the CC50 at 48 h [4] was over 320 µM, the inhibition [6] was “Dose-dependent effect” and the IC50 [2] was 1.82 µM. The CC50 [5] was over 320 µM.
